Assay results taken from publication PMC7482441 (Pharmacological Research, 2020).

What was measured:
healthy male subjects = settings: earlier Merck KGaA phase I studies; cited from earlier work
ambulant boys with DMD = experiment: Phase Ib safety assessments; format: in vivo, human
In short: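 Open-label study in boys aged 6–14 with genetically confirmed DMD, walking ≥75 m and on stable corticosteroids ≥6 months. Dosing was oral, 50–300 mg TID for 4 weeks, in 4 ascending cohorts. Assessments at screening, weeks 1, 2 and 4, and 1–2 weeks post-treatment: physical exam, AEs, supine/standing blood pressure and heart rate, respiratory rate. Also 12-lead ECG with QT, read locally and centrally, plus blood/urine haematology and biochemistry.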

UMX 101 hamsters = settings: lifelong preventive treatment; cited from earlier work
MCP1 = experiment: Circulating biomarker, baseline vs 4-week treatment; format: in vivo, human; settings: 20 DMD patients, OLink, p-value 0.0016, FDR 0.39
IGFBP6 = experiment: as above; format: in vivo, human; settings: 20 DMD patients, OLink, p-value 0.0044, FDR 0.89
IGFBP1 = experiment: as above; format: in vivo, human; settings: 20 DMD patients, OLink, p-value 1.7e-8, FDR 4e-6
[1] = system: CK MM (Creatine Kinase MM isoform); experiment: as above; format: in vivo, human; settings: 20 DMD patients, Electrophoresis, p-value 0.0009, FDR 0.24
[2] = Cohort 1 N = 5, 150 to 225 mg daily oral, 4 weeks
[3] = Cohort 2 N = 5, 300 to 450 mg daily oral, 4 weeks
[4] = Cohort 3 N = 5, 450 to 600 mg daily oral, 4 weeks
[5] = Cohort 4 N = 5, 600 to 900 mg daily oral, 4 weeks

SMILES: [H]/N=C(\N)NC(=O)c1cc(S(C)(=O)=O)c(S(C)(=O)=O)cc1C [Rimeporide]
- maximum tolerated dose (healthy male subjects): could not be defined
- 12-lead ECGs (ambulant boys with DMD; 4-week treatment): no clinically important changes
- Abdominal pain upper: patients (events) (ambulant boys with DMD; All patients N = 20, 4 weeks): 2 (3 events)
- Chills: patients (events) (ambulant boys with DMD; All patients N = 20, 4 weeks): 1 (2 events)
- Cough: patients (events) (ambulant boys with DMD; All patients N = 20, 4 weeks): 3 (3 events)
- Dizziness: patients (events) (ambulant boys with DMD; All patients N = 20, 4 weeks): 1 (1 event)
- Ear and labyrinth disorders: patients (events) (ambulant boys with DMD; All patients N = 20, 4 weeks): 1 (1 event)
- Fall: patients (events) (ambulant boys with DMD; All patients N = 20, 4 weeks): 1 (1 event)
- Flushing: patients (events) (ambulant boys with DMD; All patients N = 20, 4 weeks): 2 (3 events)
- Gastrointestinal disorders: patients (events) (ambulant boys with DMD; All patients N = 20, 4 weeks): 6 (10 events)
- General disorders and administration site conditions: patients (events) (ambulant boys with DMD; All patients N = 20, 4 weeks): 2 (3 events)
- Infections and infestations: patients (events) (ambulant boys with DMD; All patients N = 20, 4 weeks): 4 (4 events)
- Injury, poisoning and procedural complications: patients (events) (ambulant boys with DMD; All patients N = 20, 4 weeks): 1 (1 event)
- Mouth ulceration: patients (events) (ambulant boys with DMD; All patients N = 20, 4 weeks): 1 (1 event)
- Nervous system disorders: patients (events) (ambulant boys with DMD; All patients N = 20, 4 weeks): 7 (8 events)
- Oropharyngeal pain: patients (events) (ambulant boys with DMD; All patients N = 20, 4 weeks): 1 (1 event)
- Presyncope: patients (events) (ambulant boys with DMD; All patients N = 20, 4 weeks): 1 (1 event)
- Pyrexia: patients (events) (ambulant boys with DMD; All patients N = 20, 4 weeks): 1 (1 event)
- Respiratory, thoracic and mediastinal disorders: patients (events) (ambulant boys with DMD; All patients N = 20, 4 weeks): 4 (4 events)
- Tympanic membrane perforation: patients (events) (ambulant boys with DMD; All patients N = 20, 4 weeks): 1 (1 event)
- Vascular disorders: patients (events) (ambulant boys with DMD; All patients N = 20, 4 weeks): 2 (3 events)
- Vomiting: patients (events) (ambulant boys with DMD; All patients N = 20, 4 weeks): 2 (2 events)
- Abdominal pain upper: patients (events) (ambulant boys with DMD; [2]): 0
- Any treatment-emergent adverse event: patients (events) (ambulant boys with DMD; [2]): 2 (6 events)
- Chills: patients (events) (ambulant boys with DMD; [2]): 1 (2 events)
- Cough: patients (events) (ambulant boys with DMD; [2]): 0
- Diarrhoea: patients (events) (ambulant boys with DMD; [2]): 0
- Dizziness: patients (events) (ambulant boys with DMD; [2]): 0
- Ear and labyrinth disorders: patients (events) (ambulant boys with DMD; [2]): 0
- Fall: patients (events) (ambulant boys with DMD; [2]): 1 (1 event)
- Flushing: patients (events) (ambulant boys with DMD; [2]): 0
- Gastrointestinal disorders: patients (events) (ambulant boys with DMD; [2]): 0
- General disorders and administration site conditions: patients (events) (ambulant boys with DMD; [2]): 1 (2 events)
- Headache: patients (events) (ambulant boys with DMD; [2]): 1 (1 event)
- Infections and infestations: patients (events) (ambulant boys with DMD; [2]): 0
- Injury, poisoning and procedural complications: patients (events) (ambulant boys with DMD; [2]): 1 (1 event)
- Mouth ulceration: patients (events) (ambulant boys with DMD; [2]): 0
- Nasopharyngitis: patients (events) (ambulant boys with DMD; [2]): 0
- Nervous system disorders: patients (events) (ambulant boys with DMD; [2]): 1 (1 event)
- Oropharyngeal pain: patients (events) (ambulant boys with DMD; [2]): 0
- Presyncope: patients (events) (ambulant boys with DMD; [2]): 0
- Pyrexia: patients (events) (ambulant boys with DMD; [2]): 0
- Respiratory, thoracic and mediastinal disorders: patients (events) (ambulant boys with DMD; [2]): 0
- Tympanic membrane perforation: patients (events) (ambulant boys with DMD; [2]): 0
- Vascular disorders: patients (events) (ambulant boys with DMD; [2]): 0
- Vomiting: patients (events) (ambulant boys with DMD; [2]): 0
- Abdominal pain upper: patients (events) (ambulant boys with DMD; [3]): 0
- Any treatment-emergent adverse event: patients (events) (ambulant boys with DMD; [3]): 1 (3 events)
- Chills: patients (events) (ambulant boys with DMD; [3]): 0
- Cough: patients (events) (ambulant boys with DMD; [3]): 1 (1 event)
- Diarrhoea: patients (events) (ambulant boys with DMD; [3]): 0
- Dizziness: patients (events) (ambulant boys with DMD; [3]): 0
- Ear and labyrinth disorders: patients (events) (ambulant boys with DMD; [3]): 0
- Fall: patients (events) (ambulant boys with DMD; [3]): 0
- Flushing: patients (events) (ambulant boys with DMD; [3]): 0
- Gastrointestinal disorders: patients (events) (ambulant boys with DMD; [3]): 1 (1 event)
- General disorders and administration site conditions: patients (events) (ambulant boys with DMD; [3]): 0
- Headache: patients (events) (ambulant boys with DMD; [3]): 0
- Infections and infestations: patients (events) (ambulant boys with DMD; [3]): 1 (1 event)
- Injury, poisoning and procedural complications: patients (events) (ambulant boys with DMD; [3]): 0
- Mouth ulceration: patients (events) (ambulant boys with DMD; [3]): 1 (1 event)
- Nasopharyngitis: patients (events) (ambulant boys with DMD; [3]): 1 (1 event)
- Nervous system disorders: patients (events) (ambulant boys with DMD; [3]): 0
- Oropharyngeal pain: patients (events) (ambulant boys with DMD; [3]): 0
- Presyncope: patients (events) (ambulant boys with DMD; [3]): 0
- Pyrexia: patients (events) (ambulant boys with DMD; [3]): 0
- Respiratory, thoracic and mediastinal disorders: patients (events) (ambulant boys with DMD; [3]): 1 (1 event)
- Tympanic membrane perforation: patients (events) (ambulant boys with DMD; [3]): 0
- Vascular disorders: patients (events) (ambulant boys with DMD; [3]): 0
- Vomiting: patients (events) (ambulant boys with DMD; [3]): 0
- Abdominal pain upper: patients (events) (ambulant boys with DMD; [4]): 1 (2 events)
- Any treatment-emergent adverse event: patients (events) (ambulant boys with DMD; [4]): 5 (15 events)
- Chills: patients (events) (ambulant boys with DMD; [4]): 0
- Cough: patients (events) (ambulant boys with DMD; [4]): 1 (1 event)
- Diarrhoea: patients (events) (ambulant boys with DMD; [4]): 3 (4 events)
- Dizziness: patients (events) (ambulant boys with DMD; [4]): 1 (1 event)
- Ear and labyrinth disorders: patients (events) (ambulant boys with DMD; [4]): 0
- Fall: patients (events) (ambulant boys with DMD; [4]): 0
- Flushing: patients (events) (ambulant boys with DMD; [4]): 1 (1 event)
- Gastrointestinal disorders: patients (events) (ambulant boys with DMD; [4]): 4 (8 events)
- General disorders and administration site conditions: patients (events) (ambulant boys with DMD; [4]): 0
- Headache: patients (events) (ambulant boys with DMD; [4]): 2 (2 events)
- Infections and infestations: patients (events) (ambulant boys with DMD; [4]): 2 (2 events)
- Injury, poisoning and procedural complications: patients (events) (ambulant boys with DMD; [4]): 0
- Mouth ulceration: patients (events) (ambulant boys with DMD; [4]): 0
- Nasopharyngitis: patients (events) (ambulant boys with DMD; [4]): 2 (2 events)
- Nervous system disorders: patients (events) (ambulant boys with DMD; [4]): 3 (3 events)
- Oropharyngeal pain: patients (events) (ambulant boys with DMD; [4]): 0
- Presyncope: patients (events) (ambulant boys with DMD; [4]): 0
- Pyrexia: patients (events) (ambulant boys with DMD; [4]): 0
- Respiratory, thoracic and mediastinal disorders: patients (events) (ambulant boys with DMD; [4]): 1 (1 event)
- Tympanic membrane perforation: patients (events) (ambulant boys with DMD; [4]): 0
- Vascular disorders: patients (events) (ambulant boys with DMD; [4]): 1 (1 event)
- Vomiting: patients (events) (ambulant boys with DMD; [4]): 2 (2 events)
- Abdominal pain upper: patients (events) (ambulant boys with DMD; [5]): 1 (1 event)
- Any treatment-emergent adverse event: patients (events) (ambulant boys with DMD; [5]): 4 (13 events)
- Chills: patients (events) (ambulant boys with DMD; [5]): 0
- Cough: patients (events) (ambulant boys with DMD; [5]): 1 (1 event)
- Diarrhoea: patients (events) (ambulant boys with DMD; [5]): 0
- Dizziness: patients (events) (ambulant boys with DMD; [5]): 0
- Ear and labyrinth disorders: patients (events) (ambulant boys with DMD; [5]): 1 (1 event)
- Flushing: patients (events) (ambulant boys with DMD; [5]): 1 (2 events)
- Gastrointestinal disorders: patients (events) (ambulant boys with DMD; [5]): 1 (1 event)
- General disorders and administration site conditions: patients (events) (ambulant boys with DMD; [5]): 1 (1 event)
- Headache: patients (events) (ambulant boys with DMD; [5]): 2 (3 events)
- Infections and infestations: patients (events) (ambulant boys with DMD; [5]): 1 (1 event)
- Mouth ulceration: patients (events) (ambulant boys with DMD; [5]): 0
- Nasopharyngitis: patients (events) (ambulant boys with DMD; [5]): 1 (1 event)
- Nervous system disorders: patients (events) (ambulant boys with DMD; [5]): 3 (4 events)
- Oropharyngeal pain: patients (events) (ambulant boys with DMD; [5]): 1 (1 event)
- Presyncope: patients (events) (ambulant boys with DMD; [5]): 1 (1 event)
- Pyrexia: patients (events) (ambulant boys with DMD; [5]): 1 (1 event)
- Respiratory, thoracic and mediastinal disorders: patients (events) (ambulant boys with DMD; [5]): 2 (2 events)
- Tympanic membrane perforation: patients (events) (ambulant boys with DMD; [5]): 1 (1 event)
- Vascular disorders: patients (events) (ambulant boys with DMD; [5]): 1 (2 events)
- Vomiting: patients (events) (ambulant boys with DMD; [5]): 0
- gastrin levels (ambulant boys with DMD; after a four-week treatment): No modifications of gastrin levels
- TEAEs of mild intensity (ambulant boys with DMD; all cohorts): Thirty-five
- TEAEs reported as severe (ambulant boys with DMD; all cohorts): 2
- SAE related to study medication (ambulant boys with DMD; all doses, 4 weeks, 20 DMD boys): No SAE related to study medication was reported
- blood pressure and heart rate (ambulant boys with DMD; standing and supine, 4-week treatment): devoid of any blood pressure or heart rate lowering effects
- treatment emergent adverse events (TEAEs), total events (ambulant boys with DMD; twelve patients of 20): 37
- mortality (UMX 101 hamsters): dramatic reduction in mortality
- MCP1: Term (TRT, linear mixed effect model, Day 28 vs Day 0) (MCP1): −0.5675
- IGFBP6: Term (TRT, linear mixed effect model, Day 28 vs Day 0) (IGFBP6): −0.3144
- IGFBP1: Term (TRT, linear mixed effect model, Day 28 vs Day 0) (IGFBP1): −2.7123
- CK MM: Term (TRT, linear mixed effect model, Day 28 vs Day 0) [1]: −0.3886
